The target of assay [1] is Glycogen synthase kinase-3 beta (Homo sapiens) (UniProt P49841). Put plainly: Inhibition of GSK3-beta at 10 uM by HotSpot assay.
In assay [2] the target is Focal adhesion kinase 1 (Homo sapiens) (UniProt Q05397). As to the kind of experiment: Inhibition of PTK2 at 10 uM by HotSpot assay.
The target in assay [3] is Mitogen-activated protein kinase 1 (Homo sapiens) (UniProt P28482). Put plainly: Inhibition of MAPK1 at 10 uM by HotSpot assay.
Assay [4] concerns the target Platelet-derived growth factor receptor beta (Homo sapiens) (UniProt P09619). Put plainly: Inhibition of PDGFRbeta at 10 uM by HotSpot assay.
In assay [5] the target is Tyrosine-protein kinase Fyn (Homo sapiens) (UniProt P06241). As to the kind of experiment: Inhibition of FYN at 10 uM by HotSpot assay.
Assay [6] concerns the target Myotonin-protein kinase (Homo sapiens) (UniProt Q09013). As to the kind of experiment: Inhibition of DMPK at 10 uM by HotSpot assay.
In assay [7] the target is High affinity nerve growth factor receptor (Homo sapiens) (UniProt P04629). As to the kind of experiment: Inhibition of NTRK1 at 10 uM by HotSpot assay.
The target in assay [8] is RAC-alpha serine/threonine-protein kinase (Homo sapiens) (UniProt P31749). Put plainly: Inhibition of AKT1 at 10 uM by HotSpot assay.
For assay [9], the target named is Insulin receptor (Homo sapiens) (UniProt P06213). As to the kind of experiment: Inhibition of IR at 10 uM by HotSpot assay.
The target of assay [10] is Angiopoietin-1 receptor (Homo sapiens) (UniProt Q02763). Put plainly: Inhibition of TIE2 at 10 uM by HotSpot assay.
The target of assay [11] is Serine/threonine-protein kinase Chk1 (Homo sapiens) (UniProt O14757). As to the kind of experiment: Inhibition of CHK1 at 10 uM by HotSpot assay.
In assay [12] the target is Dual specificity mitogen-activated protein kinase kinase 1 (Homo sapiens) (UniProt Q02750). As to the kind of experiment: Inhibition of MEK1 at 10 uM by HotSpot assay.
Assay [13] deals with Serine/threonine-protein kinase mTOR (Homo sapiens) (UniProt P42345). As to the kind of experiment: Inhibition of mTOR at 10 uM by HotSpot assay.
The target of assay [14] is Rho-associated protein kinase 1 (Homo sapiens) (UniProt Q13464). Put plainly: Inhibition of ROCK1 at 10 uM by HotSpot assay.
Assay [15] concerns the target Mitogen-activated protein kinase 14 (Homo sapiens) (UniProt Q16539). Put plainly: Inhibition of p38alpha at 10 uM by HotSpot assay.
The target of assay [16] is Proto-oncogene tyrosine-protein kinase receptor Ret (Homo sapiens) (UniProt P07949). As to the kind of experiment: Inhibition of RET at 10 uM by HotSpot assay.
Assay [17] addresses Tyrosine-protein kinase ABL1 (Homo sapiens) (UniProt P00519). Put plainly: Inhibition of ABL1 at 10 uM by HotSpot assay.
The subject of assay [18] is MCF7. Put plainly: Cytotoxicity against human MCF7 cells assessed as cell growth at 0.001 uM after 48 hrs by sulforhodamine B assay. Type of assay: functional. To be noted: MCF7, 48 h, read-out: Activity.
In assay [19] the test system is RXF 393. As to the kind of experiment: Cytotoxicity against human RXF393 cells assessed as cell growth at 0.001 uM after 48 hrs by sulforhodamine B assay. To be noted: RXF 393, 48 h, read-out: Activity. The class given is functional. Background: The SRB assay estimates cell density from bound dye.
Assay [20] concerns CCRF-CEM. Put plainly: Cytotoxicity against human CCRF-CEM cells assessed as cell growth at 100 nM after 48 hrs by sulforhodamine B assay. Type of assay: functional. The following applies: read-out: Activity.
Assay [21] concerns CCRF-CEM. Put plainly: Growth inhibition of human CCRF-CEM cells after 48 hrs by sulforhodamine B assay. Type of assay: functional. In short, it runs like this:
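Five-dose SRB assay. Cells in RPMI 1640 with 5% FBS and 2 mM L-glutamine were seeded at 5,000–40,000 cells/well, with a TCA-fixed time-zero plate (Tz) taken at 24 h. Compound stocks were in DMSO, serially diluted 10-fold or ½-log to five concentrations, and incubated 48 h at 37 °C. Plates were stained with SRB and read at 515 nm. IC₅₀ was taken where [(Ti−Tz)/(C−Tz)]×100 = 50.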

Assay [22] has as its system HCC 2998. As to the kind of experiment: Cytotoxicity against human HCC2998 cells assessed as cell growth at 100 nM after 48 hrs by sulforhodamine B assay. Type of assay: functional. To be noted: HCC 2998, 48 h, read-out: Activity.
For assay [23], the system named is MCF7. As to the kind of experiment: Cytotoxicity against human MCF7 cells assessed as cell growth at 10 uM after 48 hrs by sulforhodamine B assay. The class given is functional. The following applies: MCF7, 48 h, read-out: Activity.
In assay [24] the test system is CCRF-CEM. Put plainly: Cytotoxicity against human CCRF-CEM cells assessed as cell growth at 0.001 uM after 48 hrs by sulforhodamine B assay. Type of assay: functional. To be noted: read-out: Activity.
Assay [25] has as its system NCI-H226. Put plainly: Growth inhibition of human NCI-H226 cells after 48 hrs by sulforhodamine B assay. The class given is functional. To be noted: NCI-H226, 48 h. In short, it runs like this:
(§1)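 Cells grown in RPMI 1640 with 5% FBS and 2 mM L-glutamine, seeded at 5,000–40,000 cells/well according to doubling time. After 24 h, time-zero plates are TCA-fixed. Five concentrations (10-fold or ½log dilutions, DMSO stocks) are applied for 48 h at 37 °C, 5% CO₂. Cells are TCA-fixed, SRB-stained and read at 515 nm. IC₅₀ is taken from [(Ti−Tz)/(C−Tz)]×100 = 50.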

Assay [26] relates to NCI-H226. As to the kind of experiment: Cytotoxicity against human NCI-H226 cells assessed as cell growth at 100 nM after 48 hrs by sulforhodamine B assay. Type of assay: functional. To be noted: NCI-H226, 48 h, read-out: Activity.
The test system of assay [27] is PC-3. As to the kind of experiment: Growth inhibition of human PC3 cells after 48 hrs by sulforhodamine B assay. Type of assay: functional, cell-based.
The subject of assay [28] is RXF 393. As to the kind of experiment: Cytotoxicity against human RXF393 cells assessed as cell growth at 100 nM after 48 hrs by sulforhodamine B assay. The class given is functional. The following applies: RXF 393, 48 h, read-out: Activity.
The subject of assay [29] is NCI-H226. As to the kind of experiment: Cytotoxicity against human NCI-H226 cells assessed as cell growth at 0.01 uM after 48 hrs by sulforhodamine B assay. To be noted: NCI-H226, 48 h, read-out: Activity. The class given is functional.
In a further assay the test system is NCI-H23. Put plainly: Cytotoxicity against human NCI-H23 cells assessed as cell growth at 100 nM after 48 hrs by sulforhodamine B assay. Type of assay: functional. The following applies: NCI-H23, 48 h, read-out: Activity.
The test system of assay [30] is PC-3. As to the kind of experiment: Cytotoxicity against human PC3 cells assessed as cell growth at 0.001 uM after 48 hrs by sulforhodamine B assay. Type of assay: functional. To be noted: PC-3, 48 h, read-out: Activity.
The subject of assay [31] is HCC 2998. Put plainly: Cytotoxicity against human HCC2998 cells assessed as cell growth at 10 uM after 48 hrs by sulforhodamine B assay. Type of assay: functional. To be noted: HCC 2998, 48 h, read-out: Activity.
The test system of assay [32] is SR. As to the kind of experiment: Cytotoxicity against human SR cells assessed as cell growth at 10 uM after 48 hrs by sulforhodamine B assay. The following applies: read-out: Activity. The class given is functional.
For assay [33], the system named is SR. As to the kind of experiment: Growth inhibition of human SR cells after 48 hrs by sulforhodamine B assay. Type of assay: functional. An outline of the steps:
as §1

The mark [34] stands for this setting: read-out: LC50 (the source's name).

Experimental findings from ChEMBL document CHEMBL1165943, “Design and synthesis of new anticancer pyrimidines with multiple-kinase inhibitory effect” (Bioorg Med Chem, 2010) are described below.

Chain of Rho-associated protein kinase 1 (Homo sapiens) (Q13464 2-1354 limits assumed): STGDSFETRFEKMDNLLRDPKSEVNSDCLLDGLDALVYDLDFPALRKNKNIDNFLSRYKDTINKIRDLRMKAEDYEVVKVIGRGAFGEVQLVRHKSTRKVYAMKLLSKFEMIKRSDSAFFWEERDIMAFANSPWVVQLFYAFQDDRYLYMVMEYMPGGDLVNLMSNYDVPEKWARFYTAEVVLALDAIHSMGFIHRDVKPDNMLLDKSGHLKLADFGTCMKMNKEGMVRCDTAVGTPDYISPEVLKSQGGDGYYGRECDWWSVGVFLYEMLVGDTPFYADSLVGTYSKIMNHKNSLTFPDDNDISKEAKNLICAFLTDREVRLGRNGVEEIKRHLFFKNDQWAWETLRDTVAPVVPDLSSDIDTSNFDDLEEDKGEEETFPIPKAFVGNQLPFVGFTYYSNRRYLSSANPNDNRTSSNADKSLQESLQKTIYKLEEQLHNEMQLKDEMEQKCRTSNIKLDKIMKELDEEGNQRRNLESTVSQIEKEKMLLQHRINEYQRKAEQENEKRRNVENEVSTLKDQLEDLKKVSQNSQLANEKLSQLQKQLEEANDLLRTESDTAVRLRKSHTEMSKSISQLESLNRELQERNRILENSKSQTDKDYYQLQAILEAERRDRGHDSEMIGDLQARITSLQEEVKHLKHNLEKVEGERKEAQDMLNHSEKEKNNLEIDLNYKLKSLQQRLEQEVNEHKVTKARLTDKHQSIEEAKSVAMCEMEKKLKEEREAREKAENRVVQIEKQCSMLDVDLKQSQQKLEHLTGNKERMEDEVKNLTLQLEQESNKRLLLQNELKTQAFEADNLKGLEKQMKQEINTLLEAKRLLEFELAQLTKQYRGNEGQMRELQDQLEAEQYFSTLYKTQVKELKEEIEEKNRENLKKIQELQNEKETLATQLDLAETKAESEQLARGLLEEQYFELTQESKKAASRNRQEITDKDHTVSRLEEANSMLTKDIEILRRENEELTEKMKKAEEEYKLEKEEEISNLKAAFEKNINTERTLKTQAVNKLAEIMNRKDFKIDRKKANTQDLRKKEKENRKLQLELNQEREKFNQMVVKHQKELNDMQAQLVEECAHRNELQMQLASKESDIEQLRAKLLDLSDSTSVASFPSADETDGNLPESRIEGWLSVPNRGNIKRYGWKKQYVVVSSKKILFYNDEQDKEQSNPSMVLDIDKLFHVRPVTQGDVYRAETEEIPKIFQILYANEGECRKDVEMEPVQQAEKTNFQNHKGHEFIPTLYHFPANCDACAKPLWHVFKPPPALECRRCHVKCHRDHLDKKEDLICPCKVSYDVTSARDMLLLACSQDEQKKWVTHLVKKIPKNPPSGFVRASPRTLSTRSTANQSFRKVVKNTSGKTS
Chain of Tyrosine-protein kinase ABL1 (Homo sapiens) (P00519 whole entry): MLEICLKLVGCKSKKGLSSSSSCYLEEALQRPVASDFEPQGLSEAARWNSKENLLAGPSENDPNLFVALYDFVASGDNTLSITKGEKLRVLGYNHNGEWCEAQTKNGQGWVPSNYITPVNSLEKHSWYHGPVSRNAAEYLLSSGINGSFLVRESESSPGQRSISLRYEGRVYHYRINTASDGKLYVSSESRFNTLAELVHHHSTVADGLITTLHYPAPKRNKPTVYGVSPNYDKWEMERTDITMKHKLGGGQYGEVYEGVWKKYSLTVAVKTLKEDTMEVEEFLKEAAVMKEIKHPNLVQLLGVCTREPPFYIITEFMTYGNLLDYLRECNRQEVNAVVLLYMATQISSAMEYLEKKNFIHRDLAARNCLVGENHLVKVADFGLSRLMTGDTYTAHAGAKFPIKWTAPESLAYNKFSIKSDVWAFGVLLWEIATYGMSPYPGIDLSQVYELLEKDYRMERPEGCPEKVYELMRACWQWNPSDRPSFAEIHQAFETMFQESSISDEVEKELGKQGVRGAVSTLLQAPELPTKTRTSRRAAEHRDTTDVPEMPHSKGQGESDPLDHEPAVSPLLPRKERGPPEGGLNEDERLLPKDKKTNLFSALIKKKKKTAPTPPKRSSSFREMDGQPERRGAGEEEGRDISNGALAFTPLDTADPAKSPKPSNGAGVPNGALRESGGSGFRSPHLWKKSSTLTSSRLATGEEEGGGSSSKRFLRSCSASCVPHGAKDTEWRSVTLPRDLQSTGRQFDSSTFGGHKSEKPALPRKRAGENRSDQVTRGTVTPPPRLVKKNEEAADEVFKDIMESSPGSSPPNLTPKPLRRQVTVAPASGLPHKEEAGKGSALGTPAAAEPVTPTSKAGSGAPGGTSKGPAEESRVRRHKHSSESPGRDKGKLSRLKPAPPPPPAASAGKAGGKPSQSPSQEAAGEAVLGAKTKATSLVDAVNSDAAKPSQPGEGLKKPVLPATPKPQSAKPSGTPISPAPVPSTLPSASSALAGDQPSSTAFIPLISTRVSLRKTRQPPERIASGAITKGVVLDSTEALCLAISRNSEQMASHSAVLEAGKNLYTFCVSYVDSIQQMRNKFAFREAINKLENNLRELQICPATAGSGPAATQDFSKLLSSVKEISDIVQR
Chain of Tyrosine-protein kinase Fyn (Homo sapiens) (P06241 2-537 limits assumed): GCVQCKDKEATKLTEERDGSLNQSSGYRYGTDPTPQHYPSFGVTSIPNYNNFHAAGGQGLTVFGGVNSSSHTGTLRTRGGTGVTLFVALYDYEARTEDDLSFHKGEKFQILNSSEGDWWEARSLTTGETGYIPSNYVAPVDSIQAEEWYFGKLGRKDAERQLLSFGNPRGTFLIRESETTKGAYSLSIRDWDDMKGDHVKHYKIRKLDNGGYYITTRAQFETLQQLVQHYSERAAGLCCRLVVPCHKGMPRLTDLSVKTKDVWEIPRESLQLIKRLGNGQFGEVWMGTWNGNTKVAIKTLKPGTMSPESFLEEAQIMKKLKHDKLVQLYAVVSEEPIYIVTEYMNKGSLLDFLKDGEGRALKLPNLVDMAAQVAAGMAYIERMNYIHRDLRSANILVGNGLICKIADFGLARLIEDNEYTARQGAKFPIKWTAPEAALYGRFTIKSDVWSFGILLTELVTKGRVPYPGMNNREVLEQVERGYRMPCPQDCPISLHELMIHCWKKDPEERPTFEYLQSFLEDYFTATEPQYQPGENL
Chain of Proto-oncogene tyrosine-protein kinase receptor Ret (Homo sapiens) (P07949 whole entry): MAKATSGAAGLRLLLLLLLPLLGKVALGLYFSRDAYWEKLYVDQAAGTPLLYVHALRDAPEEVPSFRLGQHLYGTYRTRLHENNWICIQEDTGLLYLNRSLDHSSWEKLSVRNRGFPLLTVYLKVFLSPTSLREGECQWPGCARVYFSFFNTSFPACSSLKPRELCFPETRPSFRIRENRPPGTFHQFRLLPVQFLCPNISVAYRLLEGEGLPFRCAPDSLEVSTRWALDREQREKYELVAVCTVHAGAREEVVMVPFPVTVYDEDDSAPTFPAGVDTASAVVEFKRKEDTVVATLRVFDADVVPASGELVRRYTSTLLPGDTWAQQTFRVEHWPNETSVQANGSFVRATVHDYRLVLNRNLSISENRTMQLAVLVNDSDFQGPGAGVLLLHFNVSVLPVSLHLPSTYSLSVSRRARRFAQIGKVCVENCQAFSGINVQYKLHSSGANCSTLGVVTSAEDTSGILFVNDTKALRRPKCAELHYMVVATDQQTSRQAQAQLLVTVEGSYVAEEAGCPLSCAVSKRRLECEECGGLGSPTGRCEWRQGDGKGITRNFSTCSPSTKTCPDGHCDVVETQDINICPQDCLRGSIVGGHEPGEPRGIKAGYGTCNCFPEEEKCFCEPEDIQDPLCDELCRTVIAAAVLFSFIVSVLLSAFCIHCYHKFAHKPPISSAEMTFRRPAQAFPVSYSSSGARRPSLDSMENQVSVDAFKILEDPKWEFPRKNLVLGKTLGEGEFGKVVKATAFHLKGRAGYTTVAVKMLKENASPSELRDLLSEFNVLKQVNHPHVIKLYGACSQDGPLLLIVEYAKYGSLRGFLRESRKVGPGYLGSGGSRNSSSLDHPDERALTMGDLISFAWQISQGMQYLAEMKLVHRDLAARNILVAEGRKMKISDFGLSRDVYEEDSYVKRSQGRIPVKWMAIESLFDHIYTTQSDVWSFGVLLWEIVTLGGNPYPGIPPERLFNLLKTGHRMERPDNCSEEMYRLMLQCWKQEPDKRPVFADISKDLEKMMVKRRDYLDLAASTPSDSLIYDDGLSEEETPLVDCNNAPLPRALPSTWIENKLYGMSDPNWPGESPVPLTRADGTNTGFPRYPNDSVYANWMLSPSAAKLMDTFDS
Chain of Mitogen-activated protein kinase 14 (Homo sapiens) (Q16539 whole entry): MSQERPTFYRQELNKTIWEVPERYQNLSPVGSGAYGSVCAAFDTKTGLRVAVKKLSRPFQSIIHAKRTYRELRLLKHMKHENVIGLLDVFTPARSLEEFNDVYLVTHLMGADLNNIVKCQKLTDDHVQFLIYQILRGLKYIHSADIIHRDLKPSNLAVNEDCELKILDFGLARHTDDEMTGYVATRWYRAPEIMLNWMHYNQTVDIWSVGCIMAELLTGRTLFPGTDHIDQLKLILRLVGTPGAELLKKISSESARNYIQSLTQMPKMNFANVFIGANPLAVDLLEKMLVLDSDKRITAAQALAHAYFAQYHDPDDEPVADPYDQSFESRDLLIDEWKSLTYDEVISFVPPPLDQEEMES
Chain of Mitogen-activated protein kinase 1 (Homo sapiens) (P28482 whole entry): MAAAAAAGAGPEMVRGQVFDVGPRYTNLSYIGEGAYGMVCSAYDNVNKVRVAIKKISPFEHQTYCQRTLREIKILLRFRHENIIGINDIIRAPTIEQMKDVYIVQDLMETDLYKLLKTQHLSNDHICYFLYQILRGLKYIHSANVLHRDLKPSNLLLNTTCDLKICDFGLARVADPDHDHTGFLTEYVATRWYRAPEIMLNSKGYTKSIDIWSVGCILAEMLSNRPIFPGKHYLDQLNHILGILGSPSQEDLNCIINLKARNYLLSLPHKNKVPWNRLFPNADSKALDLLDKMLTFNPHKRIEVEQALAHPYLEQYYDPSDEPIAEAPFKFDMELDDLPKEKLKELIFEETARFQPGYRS

For `CC(=O)Nc1cccc(-c2ccc(-c3ccnc(NC(=O)Nc4cc(C(F)(F)F)cc(C(F)(F)F)c4)n3)cn2)c1.Cl`, the inhibition in assay [1] is less than 50%; in assay [2], less than 50%; in assay [3] it was less than 50%; in assay [4], less than 50%; in assay [5], 50%; in assay [6], less than 50%. Moreover, the inhibition in assay [7], in assay [8], in [9], in [10], in assay [11] and in [12] was less than 50% each time. The inhibition was less than 50% in assay [13]; less than 50% in assay [14]; less than 50% in assay [15]; less than 50% in assay [16]; 70% in [17].
Regarding `CC(=O)c1ccccc1-c1ccc(-c2ccnc(NC(=O)Nc3cc(N4CCOCC4)cc(C(F)(F)F)c3)n2)cn1`, the growth at 0.001 µM was found to be 94% in the assay with MCF7 [18], 101% with RXF 393 [19], 98% in the assay on CCRF-CEM [24] and 101% with PC-3 [30]. In addition, the growth at 0.1 µM with CCRF-CEM [20] is 87%; in the assay on HCC 2998 [22], 117%; in the assay with NCI-H226 [26], 96%; with RXF 393 [28] it was 82%; in the assay with NCI-H23 it was 83%. The GI50 in the assay on CCRF-CEM [21] is greater than 100 µM; in the assay on NCI-H226 [25] it was greater than 100 µM; with PC-3 [27] (Homo sapiens, PC-3, 48 h) it was greater than 100 µM; in the assay with SR [33] it was greater than 100 µM. Besides, the TGI in the assay on CCRF-CEM [21], with NCI-H226 [25] and in the assay with SR [33] was greater than 100 µM throughout. In addition, the CC50 in the assay on CCRF-CEM [21] (setting [34]), with NCI-H226 [25] (setting [34]) and in the assay with SR [33] (setting [34]) was greater than 100 µM throughout. Moreover, the figures for the growth at 10 µM with MCF7 [23], in the assay on HCC 2998 [31] and in the assay with SR [32] were 70%, 135% and 107%, respectively. Also, the IC50 result with PC-3 [27] (pc-3) is listed as “Not Active”. Further, the growth at 0.01 µM with NCI-H226 [29] came to 108%.

Usually inhibition stands for how much of the control response was suppressed. A low value points to a response near the control. In general, GI50 refers to the concentration giving 50% growth inhibition. A low value points to more potent growth inhibition. Usually TGI stands for the concentration giving total growth inhibition. A high value points to less potent growth arrest.
